Screening results (PubChem BioAssay)
Rows were chosen to be rich in hits. Some 2.2% of all compounds tested hit in one or more screens of this group.
NRP1-CendR mod = NRP-1/CendR interaction modulation; 360,000 tested, 0.85% active; inhibition, % at 25 µM; FAM-RPARPAR peptide binding to NRP-1, fluorescence polarization;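 active means inhibition or corrected inhibition above about 18%, plus a signal ratio from 0.5 to 1.5, limit read from the data, passing the limit was not always enough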
Target sequence (O14786 whole entry, looked up): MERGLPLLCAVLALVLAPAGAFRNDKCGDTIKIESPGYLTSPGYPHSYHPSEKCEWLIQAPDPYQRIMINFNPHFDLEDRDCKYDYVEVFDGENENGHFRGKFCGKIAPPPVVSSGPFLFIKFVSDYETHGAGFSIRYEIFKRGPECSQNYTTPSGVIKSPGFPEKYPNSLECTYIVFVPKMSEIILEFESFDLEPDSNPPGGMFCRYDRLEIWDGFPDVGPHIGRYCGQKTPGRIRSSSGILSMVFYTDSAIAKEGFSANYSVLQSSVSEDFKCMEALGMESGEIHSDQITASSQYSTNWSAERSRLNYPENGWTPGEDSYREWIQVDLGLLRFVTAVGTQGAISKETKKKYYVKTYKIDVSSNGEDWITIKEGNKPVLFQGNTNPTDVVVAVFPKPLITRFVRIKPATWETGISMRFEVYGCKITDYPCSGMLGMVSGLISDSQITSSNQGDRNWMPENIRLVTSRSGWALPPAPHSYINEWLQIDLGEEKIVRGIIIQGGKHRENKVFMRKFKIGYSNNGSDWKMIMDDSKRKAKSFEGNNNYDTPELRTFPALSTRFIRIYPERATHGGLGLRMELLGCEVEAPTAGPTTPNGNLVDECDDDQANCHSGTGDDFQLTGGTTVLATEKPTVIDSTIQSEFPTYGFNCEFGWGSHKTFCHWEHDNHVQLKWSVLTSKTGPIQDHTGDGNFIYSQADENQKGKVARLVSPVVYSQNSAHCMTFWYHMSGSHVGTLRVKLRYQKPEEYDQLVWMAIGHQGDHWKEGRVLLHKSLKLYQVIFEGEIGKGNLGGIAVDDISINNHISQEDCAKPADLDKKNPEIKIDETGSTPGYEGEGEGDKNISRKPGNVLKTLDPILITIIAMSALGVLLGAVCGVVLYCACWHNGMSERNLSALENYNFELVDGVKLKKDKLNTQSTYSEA
V-ATPase pHluor = yeast V-ATPase proton transport regulation by pHLuorin. S. cerevisiae, pHLuorin cytosolic pH fluorescence. response, % at 10 µM. 350,000 tested, 0.37% active. AID 504577; in the data active means response mostly above about 7.3%, no sharp cut-off; inactive means mostly below about 5.4%; further: actives read high
Granule exo inh = blocks lytic granule exocytosis; TALL-104 LAMP-1 surface exposure, flow cytometry; cells stimulated with thapsigargin and PMA; AID 651702; 360,000 tested, 0.66% active; inhibition, % at 10 µM;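 active means inhibition above about 55%, limit read from the data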
ASAP1 inh = blocks human ASAP1-stimulated Arf1 GTP hydrolysis. Q9ULH1. GDP FP detection. inhibition, % at 16.5 µM. 360,000 tested, 0.19% active. AID 624377; in the data active means inhibition above about 25%
ARFGAP1 inh = rat ARFGAP1 inhibition. inhibition, % at 16.5 µM. Arfgap1-stimulated ARF1 GTP hydrolysis, GDP FP detection. 360,000 tested, 0.26% active. Q62848;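 active means inhibition above a per-plate limit, mean inhibition of low control wells plus 3 SD, cut at about 25% in these data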
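Assay system: purified rat His6-Arfgap1 residues 1-136 (GAP domain); Reagent: human Δ17 ARF1 bound to GTP; Dosing: 16.5 µM single point, 1.26% DMSO; Times: GTP hydrolysis reaction 2 h at 25 °C; Signal: FP, GDP Alexa 633 tracer displaced from anti-GDP antibody, 620/688 nm; Measure: % inhibition from polarization.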
Granule exo CP1 = blocks lytic granule exocytosis; shares compounds with Granule exo inh; TALL-104 cells, LAMP-1 externalization, flow cytometry; stimulated with PMA plus thapsigargin; inhibition, % at 10 µM; 1,500 tested, 11% active; AID 651954; in the data active means inhibition above about 60%
Of the large screens only hits and unclear results are named; the others gave an inactive call (follow-up assays come after a bar, where shown).

OCCN1CCN(CC(O)COc2ccc(Cl)cc2)CC1 (centres undefined)	none
CN(CCCC1CCCC1)C(=O)c1cc(COc2c(F)cccc2F)on1	none
COc1ccc2c(c1)C(NC(=O)C(F)(F)F)CC21CCCCC1 (centres undefined)	none (no result: NRP1-CendR mod, V-ATPase pHluor, Granule exo inh)
CN(Cc1ccccc1Br)C(=O)CSc1nnnn1C1CC1	none
COc1ccc(C(CCNCc2ccc(OC(C)C)cc2)C(C)C)cc1 (centres undefined)	Granule exo inh 78 | Granule exo CP1 inactive
CCCS(=O)(=O)NC(=O)C1(C)CCN(C(=O)c2cncc(Br)c2)C1 (centres undefined)	none (no result: V-ATPase pHluor)
O=C(OCc1nc2ccccc2s1)c1ccco1	Granule exo inh 75 | Granule exo CP1 inactive
COc1ccc(OC)c(Nc2c3ccccc3nc3ccccc23)c1	Granule exo inh 67 | Granule exo CP1 inactive
CCOC(=O)c1c(-c2ccccc2)csc1NC(=O)c1cccc(N2C(=O)CCC2=O)c1	Granule exo inh 86 | Granule exo CP1 inactive
COc1cccc(-n2cc(CNCc3c(C(=O)N(C)C)nc4ccc(Cl)cn34)cn2)c1	none
COC(=O)c1ccc(Cn2nnc3c(=O)[nH]c(C4CCCN(S(=O)(=O)c5ccccc5Cl)C4)nc32)cc1 (centres undefined)	Granule exo inh 57 | Granule exo CP1 inactive
Cc1ccc(S(=O)(=O)Nc2c(O)ccc3ccccc23)cc1	Granule exo inh 82 (no result: ASAP1 inh, ARFGAP1 inh) | Granule exo CP1 inactive
O=C(CNS(=O)(=O)c1c(F)cc(F)cc1Br)OCC(=O)N1CCCC1=O	V-ATPase pHluor 13, Granule exo inh 61 | Granule exo CP1 inactive
Cc1cc(Br)ccc1OCc1nnc(-c2ccccc2)o1	Granule exo inh 73 | Granule exo CP1 inactive
CC(=O)Nc1cccc(OCC(=O)NCCC2=CCCCC2)c1	Granule exo inh 95 | Granule exo CP1 inactive
C=CCN1C(=O)c2n[nH]c(COC)c2C1c1cccc(C(F)(F)F)c1 (centres undefined)	none (no result: NRP1-CendR mod, V-ATPase pHluor, Granule exo inh)
CN(Cc1ccccc1)c1ncnc2[nH]ncc12	none
OCCN1CCN(CC(O)COc2ccc(C34CC5CC(CC(C5)C3)C4)cc2)CC1 (centres undefined)	Granule exo inh 72 | Granule exo CP1 79
Cc1ccc(NC(=O)NC2CC(=O)N(c3ccc4c(c3)OCCO4)C2)cc1F (centres undefined)	none
Cc1ccc(-c2nn(-c3ccccc3)cc2CNCc2ccccc2)cc1	Granule exo inh 70 | Granule exo CP1 92
CCCCNC(=O)C[C@H]1C[C@@]2(C(=O)OC)C(=C[C@H](C(C)C)O[C@@H]2C2CC2)N(Cc2ccccc2)C1=O	none (no result: NRP1-CendR mod, V-ATPase pHluor, Granule exo inh)
CN(Cc1ccc(OCC(O)CN(C)Cc2ccccc2)cc1)Cc1nccn1C (centres undefined)	none
CCOC(=O)C1=C(C(=O)OCC)C2N(Cc3ccc(Br)cc3)c3ccccc3[C@@]23C[C@@H](C(=O)OC)N(S(=O)(=O)c2ccc(C(F)(F)F)cc2)C3=N1 (some centres undefined)	none (no result: NRP1-CendR mod, V-ATPase pHluor, Granule exo inh)
O=C(Nc1ccc(S(=O)(=O)Nc2ccccc2)cc1)c1ccc(CN2CCOCC2)cc1	Granule exo inh 76 | Granule exo CP1 inactive
COc1ccc(Cl)cc1Nc1nc(C)nc2c1nnn2Cc1ccccc1	none
O=C(Nc1cccc(O)c1)c1cccc(S(=O)(=O)N2CCCCCC2)c1	Granule exo inh 59 | Granule exo CP1 inactive
CN(C)CCCN(C(=O)c1ccc(C(=O)c2ccccc2)cc1)c1nc2ccc(F)cc2s1	Granule exo inh 59 | Granule exo CP1 inactive
CCc1ccc2nc(N(CCCN(C)C)C(=O)c3ccc(S(=O)(=O)N4CCc5ccccc5C4)cc3)sc2c1	Granule exo inh 77 | Granule exo CP1 87
Cc1c(C(=O)N(C)C2CCCCC2)sc2ncnc(N3CCN(c4ccccc4F)CC3)c12	Granule exo inh 85 (no result: ASAP1 inh, ARFGAP1 inh) | Granule exo CP1 inactive
Cc1ccc(S(=O)(=O)N2CCN(C(=O)c3cccc(F)c3)CC2)cc1	none
Cc1ccc(N2C(=O)C(Cl)=C(N3CCOCC3)C2=O)c(C)c1	none
Cc1[nH]c2ccccc2c1/C=C/c1nc2ccccc2c(=O)[nH]1	Granule exo inh 57.9 | Granule exo CP1 inactive
CCCCN(CCCC)c1nc(-c2ccncc2)nc2ccccc12	Granule exo inh 93 | Granule exo CP1 68
Cc1ccc(CNc2nc(-c3cccnc3)nc3ccccc23)cc1	Granule exo inh 105 | Granule exo CP1 inactive
CCOc1cc(C2C3=C(CC(C)(C)CC3=O)OC3=C2C(=O)CC(C)(C)C3)cc([N+](=O)[O-])c1O	none
COC(=O)c1cn(C(=O)c2cc(Br)ccc2Cl)c2ccccc12	Granule exo inh 72 | Granule exo CP1 inactive
CCc1cc2c(SCC(=O)N3CCN(C(=O)c4cccs4)CC3)ncnc2s1	none
Cc1cccc(C)c1NC(=O)CN(C)C(=O)Cn1c(=O)cnc2ccccc21	none
COc1ccc(NC(=O)CN(C)C(=O)C(NC(=O)c2ccco2)C(C)C)cc1 (centres undefined)	none
CC(=O)c1cccc(CN(C)CC2CCCN(CCc3ccccc3C)C2)c1 (centres undefined)	none
Cc1nc(OCC(=O)c2ccc(Cl)cc2)c(C#N)c2c1COC(C)(C)C2	none
CN(Cc1ccccc1)C(=O)c1ncn2c1C(=O)N(C)CC2	none
CCOc1ccccc1CNC(=O)C1CCN(c2nnc(C)c3c(C)n(-c4ccc(C)cc4)nc23)CC1	Granule exo inh 58 | Granule exo CP1 89
O=C(CCNC(=O)c1ccccc1Cl)Nc1ccc(S(=O)(=O)N2CCOCC2)cc1	none
COC(=O)[C@]12CCCCC=C1N(Cc1cccc3ccccc13)C(=O)[C@H](CC(=O)NCc1ccc(OC)c(OC)c1)C2	Granule exo inh 70 (no result: V-ATPase pHluor) | Granule exo CP1 97
COc1ccc(C(CNC(=O)Cc2ccc(-c3ccccc3)cc2)N(C)C)cc1 (centres undefined)	Granule exo inh 62 | Granule exo CP1 inactive
N=c1c2c(-c3ccccc3)c(-c3ccccc3)n(Cc3ccco3)c2ncn1Cc1ccco1	Granule exo inh 91 | Granule exo CP1 inactive
CCOC(=O)C1=CCN(S(=O)(=O)c2ccccc2C)C1c1cccc(Br)c1 (centres undefined)	none (no result: V-ATPase pHluor)
COC(=O)C1=C(C)N(Cc2ccco2)C(=O)N[C@@H]1c1ccc(Br)cc1	Granule exo inh 56 | Granule exo CP1 inactive
C[C@H](c1ccccc1)N1C[C@H](COCc2ccccc2)Oc2cc(N3CC[C@H](N(C)C)C3)ccc2S1(=O)=O	Granule exo inh 68 (no result: V-ATPase pHluor) | Granule exo CP1 inactive
NS(=O)(=O)c1ccc(S(=O)(=O)N2CCCC2)cc1	none
COc1cccc(CNCCc2c[nH]c3ccccc23)c1OCc1ccccc1	Granule exo inh 65 | Granule exo CP1 inactive
CCCCn1c2nc3ccccc3nc2c2c(=N)oc(C)nc21	none
